Data on one molecule can be found in ChEMBL document CHEMBL3352269, “Discovery of 2-Pyridylpyrimidines as the First Orally Bioavailable GPR39 Agonists” (ACS Med Chem Lett, 2014).

A short description of data set [1]: Protein binding in mouse plasma. It counts as ADME, cell-free. The note with it: read-out: PPB (converted).
Data set [2] can be described thus: Cmax in C57BL/6 mouse at 30 mg/kg, po administered as single dose after 1 to 1.5 hrs by LC/MS/MS method. It counts as ADME, organism-based. More on the design: dose 30 mg/kg, route oral. Particulars: in vivo.
Data set [3] is described as follows: Cmax in C57BL/6 mouse at 100 mg/kg, po administered as single dose after 1 to 1.5 hrs by LC/MS/MS method. It counts as ADME, organism-based. Set-up: dose 100 mg/kg, route oral. The note with it: in vivo.
The target in data set [4] is Growth hormone secretagogue receptor type 1 (Homo sapiens, UniProt Q92847). Nature of the data set: Binding affinity to human ghrelin receptor.
Sequence of Growth hormone secretagogue receptor type 1 (Q92847 whole entry): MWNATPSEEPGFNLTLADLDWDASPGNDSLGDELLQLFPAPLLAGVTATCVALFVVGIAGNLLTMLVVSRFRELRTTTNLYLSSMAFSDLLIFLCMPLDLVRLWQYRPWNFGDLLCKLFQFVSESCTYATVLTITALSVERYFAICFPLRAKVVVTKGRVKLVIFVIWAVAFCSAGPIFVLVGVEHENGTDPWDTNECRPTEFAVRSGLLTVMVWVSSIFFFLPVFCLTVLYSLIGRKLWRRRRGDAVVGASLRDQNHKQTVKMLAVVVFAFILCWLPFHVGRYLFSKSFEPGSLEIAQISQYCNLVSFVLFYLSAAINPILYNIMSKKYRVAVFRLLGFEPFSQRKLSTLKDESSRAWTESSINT
A short description of data set [5]: Protection against cytokine-induced cell death in rat INS-1E cells assessed as caspase 3/7 activity. It counts as functional, cell-based. The gist of the method: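 Rat insulinoma INS-1E cells (beta-cell phenotype) were treated with cytokines to induce cell death. Caspase 3/7 activity was the read-out. Dose–response run in triplicate.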
A short description of data set [6]: Cmax in C57BL/6 mouse at 10 mg/kg, po administered as single dose after 1 to 1.5 hrs by LC/MS/MS method. It counts as ADME, organism-based. More on the design: dose 10 mg/kg, route oral. The note with it: in vivo.
The target in data set [7] is T1, G-protein coupled receptor 39 (Homo sapiens, UniProt O43194).
T1 sequence (O43194 whole entry): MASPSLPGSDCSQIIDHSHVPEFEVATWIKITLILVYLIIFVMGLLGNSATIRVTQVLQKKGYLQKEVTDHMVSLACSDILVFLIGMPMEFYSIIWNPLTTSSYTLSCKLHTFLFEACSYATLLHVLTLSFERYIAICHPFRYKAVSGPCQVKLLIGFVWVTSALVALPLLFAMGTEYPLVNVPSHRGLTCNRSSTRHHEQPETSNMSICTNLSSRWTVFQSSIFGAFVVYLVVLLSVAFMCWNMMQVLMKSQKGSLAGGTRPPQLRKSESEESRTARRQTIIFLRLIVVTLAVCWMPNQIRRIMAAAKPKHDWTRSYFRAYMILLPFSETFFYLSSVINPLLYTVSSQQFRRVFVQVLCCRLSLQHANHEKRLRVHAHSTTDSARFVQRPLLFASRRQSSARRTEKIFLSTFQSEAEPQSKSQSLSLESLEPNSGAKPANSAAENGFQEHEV
Kind of data set: Agonist activity at human GPR39 by IP1 assay. It counts as functional. The gist of the method:
(§1)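 Gαq signalling read as inositol-1-phosphate (IP1) accumulation in HEK293 cells overexpressing human, mouse or rat GPR39. EC50 taken from an 11-point dose–response curve run in triplicate. Replicates range from 1 to 4, with standard deviation where available.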

Data set [8] concerns the target T1, G-protein coupled receptor 39. Nature of the data set: Agonist activity at human GPR39 expressed in HEK293 cells by cAMP assay. It counts as functional, cell-based. Summed up: (§2)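 cAMP accumulation (Gαs signalling) in HEK293 cells overexpressing human GPR39. Dose–response curve run in triplicate, 1–16 replicates. EC50 derived from the curve. Percent efficacy is expressed relative to the cAMP response to 25 μM forskolin.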
Background: cAMP levels reflect the balance of adenylyl cyclase and phosphodiesterase activity.

A further data set deals with Mus musculus. Nature of the data set: Increase in GLP1 level in C57BL/6 mouse at 30 mg/kg, po concurrently dosed with 3 mg/kg, po DPP4 inhibitor PKF275-055 followed by glucose challenge after 1 hr post drug dose. It counts as functional. Summed up:
(§3)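 Male C57BL/6 mice were dosed orally with compound together with a DPP-IV inhibitor. After 1 h they were challenged with oral glucose at 3 g/kg. Active GLP-1 and plasma exposure were measured 30 min later. One-way ANOVA with Dunnett's post-test against the vehicle group.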

For data set [9], the target named is T2, Protein Gpr39 (Rattus norvegicus, UniProt A6QR73).
T2 sequence (A6QR73 whole entry): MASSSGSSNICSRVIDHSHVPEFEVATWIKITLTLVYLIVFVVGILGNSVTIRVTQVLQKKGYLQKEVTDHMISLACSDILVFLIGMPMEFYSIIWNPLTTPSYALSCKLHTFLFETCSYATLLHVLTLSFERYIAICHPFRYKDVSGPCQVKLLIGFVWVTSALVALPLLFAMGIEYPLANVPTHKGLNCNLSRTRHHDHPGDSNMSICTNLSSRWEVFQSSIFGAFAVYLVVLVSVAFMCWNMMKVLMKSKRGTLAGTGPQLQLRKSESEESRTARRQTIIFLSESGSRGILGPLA
Kind of data set: Agonist activity at rat GPR39 by IP1 assay. It counts as functional. The gist of the method: as §1

The nature of data set [10]: Induction of GLP1 secretion in mouse STC1 cells incubated for 2 hrs by fluorescent bead based ELISA method. It counts as functional, cell-based. Particulars: STC-1, 2 h. Summed up: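 Mouse enteroendocrine STC-1 cells, which express endogenous GPR39, were assayed for GLP-1 secretion over a dose–response run in triplicate. Maximal activity is expressed as fold increase in GLP-1 over the DMSO control.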
(In general: In an ELISA, binding on a coated surface is turned into a signal by an enzyme label.)

Data set [11] can be described thus: Half life in C57BL/6 mouse at 10 mg/kg, po administered as single dose by LC/MS/MS method. It counts as ADME, organism-based. More on the design: dose 10 mg/kg, route oral. The note with it: in vivo. Summed up: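 Male C57BL/6 mice, separate study with a single 10 mg/kg dose. Half-life calculated from the plasma concentration profile.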
A short description of data set [12]: Plasma concentration in C57BL/6 mouse at 30 mg/kg, po concurrently dosed with 3 mg/kg, po DPP4 inhibitor PKF275-055 followed by glucose challenge after 1 hr post drug dose. It counts as ADME, organism-based. Summed up:
as §3

The target of data set [13] is T2, Protein Gpr39. Nature of the data set: Agonist activity at rat GPR39 expressed in HEK293 cells by IP1 assay. It counts as functional, cell-based. The gist of the method: as §1
A short description of data set [14]: Hepatic clearance in rat liver microsomes. It counts as ADME. The gist of the method:
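Predicted hepatic clearance calculated from intrinsic clearance in rat liver microsomes.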
In general terms: Microsomes from liver hold many membrane-bound enzymes, among them those of drug oxidation.

Data set [15] concerns the target T3, G-protein coupled receptor 39 (Homo sapiens) (UniProt O43194).
T3 sequence (whole entry): T1 sequence (O43194 whole entry)
Kind of data set: Agonist activity at human GPR39 expressed in HEK293 cells by cAMP assay relative to forskolin. It counts as functional, cell-based. Summed up: as §2

For data set [16], the target named is Neurotensin receptor type 1 (Homo sapiens, UniProt P30989). Nature of the data set: Binding affinity to human neurotensin 1 receptor.
Sequence of Neurotensin receptor type 1 (P30989 whole entry): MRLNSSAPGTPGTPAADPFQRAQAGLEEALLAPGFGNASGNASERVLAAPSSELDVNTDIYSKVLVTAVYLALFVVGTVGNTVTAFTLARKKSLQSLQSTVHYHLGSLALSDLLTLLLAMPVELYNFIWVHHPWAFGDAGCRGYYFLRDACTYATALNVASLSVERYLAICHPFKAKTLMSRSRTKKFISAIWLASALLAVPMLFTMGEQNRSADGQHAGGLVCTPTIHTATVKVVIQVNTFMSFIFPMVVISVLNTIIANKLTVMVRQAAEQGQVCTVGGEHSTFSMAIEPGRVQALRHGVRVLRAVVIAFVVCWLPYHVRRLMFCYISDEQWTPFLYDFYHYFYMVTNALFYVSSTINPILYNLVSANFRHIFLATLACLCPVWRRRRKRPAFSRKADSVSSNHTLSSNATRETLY
Data set [17] can be described thus: Protein binding in rat plasma. Particulars: read-out: PPB (converted). It counts as ADME, cell-free.
Data set [18] has as its target T1, G-protein coupled receptor 39. Nature of the data set: Agonist activity at human GPR39 expressed in HEK293 cells by IP1 assay. It counts as functional, cell-based. Summed up:
as §1

As a reminder, the Cmax is the maximum level reached in the sampled fluid or tissue. The term IC50 denotes the point on the concentration scale where inhibition reaches its midpoint. As usually defined, the EC50 is the concentration that produces a half-maximal response. In general, half-life refers to the time needed for the level to fall by half in the phase considered. On to `CNc1nc(NCc2ccc(NS(C)(=O)=O)cc2Cl)cc(-c2ccccn2)n1`, for which the fraction unbound is 0.009 in data set [1] and 0.007 in [17]. Moreover, the values for the Cmax in [2], in [3] and in data set [6] were 6.1 µM, 25.3 µM and 1.4 µM, respectively. For the same molecule, the IC50 in data set [4] and in data set [16] was more than 30000 nM in each case. The EC50 in [5] came to 20 nM; in [7], 0.8 nM; in data set [8], 60 nM; at Protein Gpr39 [9], 0.4 nM; in data set [10], 60 nM; on Protein Gpr39 [13], 0.4 nM. This molecule also gave an EC50 in data set [18] of 0.8 nM. In addition, in the data set on Mus musculus, the “fold change (FC)” value was 6. For the same molecule, the half-life in data set [11] is 7 h. In data set [12], this molecule came in with a concentration at 1 h of 1.6 µM. Besides, in data set [14], the CLhep predicted was 41.3 mL/min/kg. In [15], this molecule came in with an Efficacy of 64%.
